From PMC5558211 (Journal of medicinal chemistry, 2017)
“Also recorded” adds a separate entry of the source.

Key:
BrdT(1) = BrdT(1) (Homo sapiens, UniProt Q58F21); test: Fluorescence anisotropy competition assay with BI-BODIPY tracer; format: binding
Brd4(1) [1] = target: T1, Brd4(1) (Homo sapiens, UniProt O60885); test: as above; format: binding
c-Myc = test: Western blot of c-Myc levels; format: cell-based; details: MM1.S cells, 6 h
Outline: (§1)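 MM1.S cells were grown in RPMI-1640 with 10% FBS at 37 °C, 5% CO2, seeded at 1 × 10^6 per well and exposed to increasing inhibitor concentrations for 6 h. Cells were pelleted (300 g, 5 min) and lysed at 4 °C with protease/phosphatase inhibitors plus 5 mM EDTA. Protein was quantified, run on 10 or 12.5% SDS-PAGE, transferred and probed with c-MYC or p21Cip1 antibodies, with chemiluminescent detection.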

p21Cip1 = test: Western blot of p21Cip1 levels; format: cell-based; details: MM1.S cells, 6 h
Outline: as §1

5FW-Brd4(1) = 5FW-Brd4(1) (Homo sapiens, UniProt O60885); test: PrOF NMR titration; format: binding
Outline: (§2)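 19F NMR at 500 MHz with cryoprobe, 40–50 μM 5FW-labelled bromodomain in 50 mM Tris, 100 mM NaCl, pH 7.4, 5% D2O (BrdT samples also 3 mM DTT). Used 90° flip angle, 0.7 s relaxation delay, 0.1 s acquisition and 500 transients, referenced to TFA at −76.55 ppm. Ligand was titrated from concentrated DMSO stocks, keeping DMSO below 1%. Kd came from a one-site fit accounting for ligand depletion.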

Brd4(1) [2] = target: T1, Brd4(1); test: AlphaScreen competition against biotinylated compound 2; format: binding; details: for Hill slope: alpha-screen competition
5FW-BrdT(1) = 5FW-BrdT(1) (Homo sapiens, UniProt Q58F21); test: PrOF NMR titration; format: binding
Outline: as §2

5FW-BPTF = 5FW-BPTF (Homo sapiens, UniProt Q12830); test: PrOF NMR titration; format: binding; details: non-BET bromodomain BPTF
MM1.S cells = test: Cell viability; format: cell-based
[3] = Stability of DMSO solution over freeze-thaw cycles by ESI-MS; format: physicochemical; details: DMSO solution at −20 °C, several freeze-thaw cycles

Compound	binding by fluorescence anisotropy (BrdT(1))	effect on c-Myc levels (c-Myc)	effect on p21Cip1 levels (p21Cip1)	binding behaviour by PrOF NMR (5FW-Brd4(1))	further results
CCn1c2c(c(=O)n(C)c1=O)C(c1ccc(C)cc1)C1=C(COC1=O)N2 (stereo not drawn) [Compound 3m, 1-Ethyl-3-methyl-5-(p-tolyl)-5,9-dihydrofuro[3′,4′:5,6]pyrido[2,3-d]pyrimidine-2,4,6(1H,3H,8H)-trione]	inactive	–	–	–	–
CCn1c(=O)[nH]c(=O)c2c(-c3ccc(C)cc3)c3c(nc21)COC3=O [Compound 3n, 1-Ethyl-5-(p-tolyl)furo[3′,4′:5,6]pyrido[2,3-d]pyrimidine-2,4,6(1H,3H,8H)-trione]	no binding was observed	–	–	–	binding by fluorescence anisotropy (Brd4(1) [1]): no binding was observed
CCn1c2c(c(=O)[nH]c1=O)C(c1ccc(C)cc1)C1=C(CN(Cc3ccccc3)C1=O)N2 (stereo not drawn) [Compound 3p, 7-Benzyl-1-ethyl-5-(p-tolyl)-5,7,8,9-tetrahydro-1H-pyrrolo[3',4':5,6]pyrido[2,3-d]pyrimidine-2,4,6(3H)-trione]	–	decreasing c-Myc expression levels	concomitant increase in p21Cip1	–	–
O=C1COC(=O)C1 [tetronic acid, reference compound]	–	–	–	No binding was observed	–
CCn1c2c(c(=O)[nH]c1=O)C(c1ccc(C)cc1)C1=C(CN(CCc3ccc(OC)cc3)C1=O)N2 (stereo not drawn) [Compound 3r, 1-Ethyl-7-(4-methoxyphenethyl)-5-(p-tolyl)-5,7,8,9-tetrahydro-1H-pyrrolo[3',4':5,6]pyrido[2,3-d]pyrimidine-2,4,6(3H)-trione]	–	decreasing c-Myc expression levels	concomitant increase in p21Cip1	–	–
CCn1c2c(c(=O)[nH]c1=O)C(c1ccc(C)cc1)C1=C(COC1=O)N2 (stereo not drawn) [Compound 3, 1-Ethyl-5-(p-tolyl)-5,9-dihydrofuro[3′,4′:5,6]pyrido[2,3-d]pyrimidine-2,4,6(1H,3H,8H)-trione]	–	ineffective in altering c-Myc or p21Cip1 levels	ineffective in altering c-Myc or p21Cip1 levels	slow to intermediate exchange	Hill slope (Brd4(1) [2]): −1; effect of serum on binding by PrOF NMR (5FW-Brd4(1); presence of serum): did not interfere with the binding; binding behaviour by PrOF NMR (5FW-BrdT(1)): slow to intermediate exchange; binding by PrOF NMR (5FW-BPTF): does not bind; also recorded: no binding was detected; growth inhibition activity (MM1.S cells): lacked growth inhibition activity; stability of dihydropyridine moiety [3]: remains stable
Cc1ccc(C2C3=C(COC3=O)Nc3c2c(=O)n(C)c(=O)n3C)cc1 (stereo not drawn) [Compound 3e, 1,3-Dimethyl-5-(p-tolyl)-5,9-dihydrofuro[3′,4′:5,6]pyrido[2,3-d]pyrimidine-2,4,6(1H,3H,8H)-trione]	inactive	–	–	–	–
CCn1c(N)cc(=O)[nH]c1=O [6-amino-1-ethyluracil, reference compound]	–	–	–	–	ligand efficiency (5FW-Brd4(1); from PrOF NMR Kd): 0.39 kcal/mol/non-hydrogen atom
COc1ccc(C2C3=C(COC3=O)Nc3c2c(=O)n(C)c(=O)n3C)cc1 (stereo not drawn) [Compound 3f, 5-(4-Methoxyphenyl)-1,3-dimethyl-5,9-dihydrofuro[3′,4′:5,6]pyrido[2,3-d]pyrimidine-2,4,6(1H,3H,8H)-trione]	inactive	–	–	–	–
Cc1sc2c(c1C)C(c1ccc(Cl)cc1)=N[C@@H](CC(=O)OC(C)(C)C)c1nnc(C)n1-2 [Compound 2, (+)-JQ1, reference compound]	–	dose-dependent reduction of c-Myc levels	upregulation of p21Cip1 levels	–	–
CCn1c2c(c(=O)[nH]c1=O)C(c1ccc(C)cc1)C1=C(CN(CCc3ccc(O)cc3)C1=O)N2 (stereo not drawn) [Compound 3s, 1-Ethyl-7-(4-hydroxyphenethyl)-5-(p-tolyl)-5,7,8,9-tetrahydro-1H-pyrrolo[3',4':5,6]pyrido[2,3-d]pyrimidine-2,4,6(3H)-trione]	–	decreasing c-Myc expression levels	concomitant increase in p21Cip1	slow exchange	–
CCn1c2c(c(=O)[nH]c1=O)C(c1ccc(C)cc1)C1=C(CN(CCc3ccccc3)C1=O)N2 (stereo not drawn) [Compound 3q, 1-Ethyl-7-phenethyl-5-(p-tolyl)-5,7,8,9-tetrahydro-1H-pyrrolo[3',4':5,6]pyrido[2,3-d]pyrimidine-2,4,6(3H)-trione]	–	decreasing c-Myc expression levels	concomitant increase in p21Cip1	–	–
Cc1ccc(C2C3=C(COC3=O)Nc3c2c(=O)[nH]c(=O)n3CC(F)(F)F)cc1 (stereo not drawn) [Compound 3j, 5-(p-Tolyl)-1-(2,2,2-trifluoroethyl)-5,9-dihydrofuro[3′,4′:5,6]pyrido[2,3-d]pyrimidine-2,4,6(1H,3H,8H)-trione]	–	ineffective in altering c-Myc or p21Cip1 levels	ineffective in altering c-Myc or p21Cip1 levels	slow to intermediate exchange	IC50 (Brd4(1) [2]): 4.6 µM; Hill slope (Brd4(1) [2]): −1.6; growth inhibition activity (MM1.S cells): lacked growth inhibition activity
